The source made the active and inactive calls. No cut-off for these calls is given here.
Tests used:
[1] = Total clearance in rabbit at 105 mg/kg, ig up to 24 hrs by HPLC analysis; assay type: ADME, organism-based, Oryctolagus cuniculus; design: dose 105 mg/kg, route intragastric; conditions: in vivo, po
Method in brief: (§1)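 Rabbits (n = 4), anesthetised with ether-Fluorothane 10:1, given a single 105 mg/kg dose in water (12 ml) by gastric tube. Ear-vein blood was heparinised at set times up to 24 h, mixed with methanol, centrifuged, dried, redissolved in water and assayed by C18 HPLC. Parameters came from an extravascular noncompartmental model. F = (AUCi.g./dose)/(AUCi.v./dose); CL = dose/AUC; Vss = CL × MRT.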

[2] = test system: Oryctolagus cuniculus; experiment: Volume of distribution at steady state in rabbit at 105 mg/kg, ig up to 24 hrs by HPLC analysis; assay type: ADME, organism-based; design: dose 105 mg/kg, route intragastric; conditions: in vivo, po; method in brief: as §1
[3] = Tmax in rabbit at 105 mg/kg, ig by HPLC analysis; assay type: ADME, organism-based, Oryctolagus cuniculus; design: dose 105 mg/kg, route intragastric; conditions: in vivo, po; method in brief: as §1
[4] = Cmax in rabbit at 105 mg/kg, ig up to 24 hrs by HPLC analysis; assay type: ADME, organism-based, Oryctolagus cuniculus; design: dose 105 mg/kg, route intragastric; conditions: in vivo, po; method in brief: as §1
[5] = Mean residence time in rabbit at 105 mg/kg, ig by HPLC analysis; assay type: ADME, organism-based, Oryctolagus cuniculus; design: dose 105 mg/kg, route intragastric; conditions: in vivo, po; method in brief: as §1
[6] = Apparent elimination half life in rabbit at 105 mg/kg, ig by HPLC analysis; assay type: ADME, organism-based, Oryctolagus cuniculus; design: dose 105 mg/kg, route intragastric; conditions: in vivo, po, read-out: beta t1/2 (converted); method in brief: as §1
[7] = Total AUC in rabbit at 105 mg/kg, ig up to 24 hrs by HPLC analysis; assay type: ADME, organism-based, Oryctolagus cuniculus; design: time AUCmax, dose 105 mg/kg, route intragastric; conditions: in vivo, po; method in brief: as §1
[8] = test system: Influenza A virus; experiment: Antiviral activity against Influenza A virus (A/duck/Potsdam/1402-6/1986 (H5N2)) infected in MDCK cells assessed as log reduction in viral titer at 385 uM after 48 hrs […]; assay type: functional
[9] = test system: Influenza A virus; experiment: Antiviral activity against Influenza A virus (A/Hong Kong/1073/99(H9N2)) infected in MDCK cells assessed as log reduction in viral titer at 385 uM after 48 hrs […]; assay type: functional
[10] = test system: Influenza A virus; experiment: Antiviral activity against Influenza A virus/H7N3 (A/Mallard/NT/12/02) infected in MDCK cells assessed as log reduction in viral titer at 960 uM after 48 hrs by MTT assay; assay type: functional
[11] = test system: Influenza A virus; experiment: Antiviral activity against Influenza A virus H3N2 (A/Victoria/35/72) infected in MDCK cells assessed as log reduction in viral titer at 960 uM after 48 hrs […]; assay type: functional
Method in brief: (§2)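 MDCK monolayers in MEM with 10% FBS at 37°C under 5% CO2 were infected with allantoic-fluid virus diluted 10−1 to 10−7. Aqueous test compound was added after 1 h adsorption. Virus yield was read at 48 h by haemagglutination with 0.5% chicken erythrocytes, and titres also by plaque assay. Each concentration was run in duplicate.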

[12] = test system: H3N2 subtype; experiment: Antiviral activity against Influenza A virus (A/Aichi/2/1968(H3N2)) infected in […] assessed as survival rate at 100 mg/kg, ig administered 1 and 24 hrs before infection and 24 to 72 hrs post infection; assay type: functional; conditions: route intragastric
[13] = test system: Influenza A virus; experiment: Antiviral activity against Influenza A virus H3N2 (A/Victoria/35/72) infected in human HuH7 cells assessed as log reduction in viral titer at 1000 ug/ml; assay type: functional, Huh-7
[14] = test system: H3N2 subtype; experiment: Antiviral activity against Influenza A virus (A/Aichi/2/1968(H3N2)) infected in […] at 100 to 150 mg/kg, ig administered after 48 hrs post infection; assay type: functional, organism-based
[15] = Toxicity against ig dosed rabbit; assay type: organism-based, Oryctolagus cuniculus; conditions: in vivo, po
[16] = Toxicity against ip dosed rabbit; assay type: organism-based, Oryctolagus cuniculus; conditions: in vivo
[17] = test system: Influenza A virus; experiment: Antiviral activity against Influenza A virus (A/Vietnam/1194/2004 (H5N1)) infected in MDCK cells assessed as log reduction in viral titer at 385 uM after 48 hrs […]; assay type: functional
[18] = test system: H3N2 subtype; experiment: Antiviral activity against Influenza A virus (A/Aichi/2/1968(H3N2)) infected in […] at 100 to 150 mg/kg, ig administered 1 hr before infection; assay type: functional, organism-based
[19] = test system: H3N2 subtype; experiment: Antiviral activity against Influenza A virus (A/Aichi/2/1968(H3N2)) infected in […] at 100 to 150 mg/kg, ig administered after 24 hrs post infection; assay type: functional, organism-based
[20] = test system: Influenza A virus; experiment: Antiviral activity against Influenza A virus H3N2 (A/Victoria/35/72) infected in MDCK cells assessed as log reduction in viral titer at 385 uM after 48 hrs […]; assay type: functional; method in brief: as §2
[21] = test system: Influenza B virus; experiment: Antiviral activity against Influenza B virus (B/Lee/1940) infected in […] at 100 to 150 mg/kg, ig administered after 24 hrs post infection; assay type: functional, organism-based
[22] = test system: Influenza A virus; experiment: Antiviral activity against Influenza A virus (A/Hong Kong/1073/99(H9N2)) infected in MDCK cells assessed as log reduction in viral titer at 960 uM after 48 hrs […]; assay type: functional
[23] = test system: Influenza B virus; experiment: Antiviral activity against Influenza B virus (B/Lee/1940) infected in […] assessed as survival rate at 100 mg/kg, ig administered 1 and 24 hrs before infection and 24 to 72 hrs post infection; assay type: functional; conditions: route intragastric
[24] = Bioavailability in rabbit at 105 mg/kg, ig up to 24 hrs by HPLC analysis; assay type: ADME, organism-based, Oryctolagus cuniculus; conditions: in vivo, po; method in brief: as §1
[25] = test system: Influenza B virus; experiment: Antiviral activity against Influenza B virus (B/Lee/1940) infected in […] assessed as survival rate at 150 mg/kg, ig administered 1 and 24 hrs before infection and 24 to 72 hrs post infection; assay type: functional; conditions: route intragastric
[26] = test system: Influenza B virus; experiment: Antiviral activity against Influenza B virus (B/Lee/1940) infected in rabbit at 100 to 150 mg/kg, ig administered after 48 hrs post infection; assay type: functional, organism-based
[27] = Cytotoxicity against MDCK cells after 48 hrs by MTT assay; assay type: cell-based, Canis lupus familiaris; conditions: dog
Method in brief: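 Cytotoxicity was measured on uninfected MDCK monolayers grown in MEM with 10% FBS and penicillin/streptomycin at 37°C under 5% CO2. Viability was read by MTT and expressed as CC50.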

[28] = test system: Influenza A virus; experiment: Antiviral activity against Influenza A virus H7N3 (A/Mallard/NT/12/02) infected in MDCK cells assessed as log reduction in viral titer at 385 uM after 48 hrs […]; assay type: functional
[29] = test system: Influenza A virus; experiment: Antiviral activity against Influenza A virus (A/Vietnam/1194/2004 (H5N1)) infected in MDCK cells assessed as log reduction in viral titer at 960 uM after 48 hrs […]; assay type: functional
[30] = test system: Influenza B virus; experiment: Antiviral activity against Influenza B virus (B/Lee/1940) infected in […] at 100 to 150 mg/kg, ig administered 24 hrs before infection; assay type: functional, organism-based
[31] = test system: Influenza B virus; experiment: Antiviral activity against Influenza B virus (B/Lee/1940) infected in […] at 100 to 150 mg/kg, ig administered 1 hr before infection; assay type: functional, organism-based
[32] = test system: H3N2 subtype; experiment: Antiviral activity against Influenza A virus (A/Aichi/2/1968(H3N2)) infected in […] at 100 to 150 mg/kg, ig administered 24 hrs before infection; assay type: functional, organism-based
[33] = test system: Influenza A virus; experiment: Antiviral activity against Influenza A virus (A/duck/Potsdam/1402-6/1986 (H5N2)) infected in MDCK cells assessed as log reduction in viral titer at 960 uM after 48 hrs by MTT assay; assay type: functional
[34] = test system: Influenza A virus; experiment: Antiviral activity against Influenza A virus H3N2 (A/Victoria/35/72) infected in HEK293T cells assessed as log reduction in viral titer at 1000 ug/ml; assay type: functional, HEK-293T
[35] = test system: Influenza A virus; experiment: Antiviral activity against Influenza A virus/H7N3 (A/Mallard/NT/12/02) infected in MDCK cells assessed as log reduction in viral titer at 502 uM after 48 hrs by MTT assay; assay type: functional
[36] = test system: Oryctolagus cuniculus; experiment: Volume of distribution at steady state in rabbit at 4.3 mg/kg, iv up to 24 hrs by HPLC analysis; assay type: ADME, organism-based; design: dose 4.3 mg/kg, route intravenous; conditions: in vivo
Method in brief: (§3)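 Rabbits (n = 4) received 4.3 mg/kg in physiological solution into the marginal ear vein over 1 min. Ear-vein blood was heparinised at set times up to 24 h, methanol-extracted and assayed by C18 HPLC with a heptafluorobutyric acid/ethanol gradient. A noncompartmental i.v. infusion model gave AUCtot, T1/2 and MRT; Vss = CL × MRT.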

[37] = test system: Oryctolagus cuniculus; experiment: Total AUC in rabbit at 4.3 mg/kg, iv up to 24 hrs by HPLC analysis; assay type: ADME, organism-based; design: time AUCmax, dose 4.3 mg/kg, route intravenous; conditions: in vivo; method in brief: as §3
[38] = test system: Influenza A virus; experiment: Antiviral activity against Influenza A virus H3N2 (A/Victoria/35/72) infected in MDCK cells assessed as log reduction in viral titer at 502 uM after 48 hrs […]; assay type: functional; method in brief: as §2
[39] = test system: Influenza A virus; experiment: Antiviral activity against Influenza A virus (A/Vietnam/1194/2004 (H5N1)) infected in MDCK cells assessed as log reduction in viral titer at 502 uM after 48 hrs […]; assay type: functional
[40] = test system: H3N2 subtype; experiment: Antiviral activity against Influenza A virus (A/Aichi/2/1968(H3N2)) infected in […] assessed as survival rate at 50 mg/kg, ig administered 1 and 24 hrs before infection and 24 to 72 hrs post infection; assay type: functional; conditions: route intragastric
[41] = test system: Influenza A virus; experiment: Antiviral activity against Influenza A virus (A/duck/Potsdam/1402-6/1986 (H5N2)) infected in MDCK cells assessed as log reduction in viral titer at 502 uM after 48 hrs […]; assay type: functional
[42] = test system: Influenza B virus; experiment: Antiviral activity against Influenza B virus (B/Lee/1940) infected in […] assessed as survival rate at 50 mg/kg, ig administered 1 and 24 hrs before infection and 24 to 72 hrs post infection; assay type: functional; conditions: route intragastric
[43] = test system: Influenza A virus; experiment: Antiviral activity against Influenza A virus (A/Hong Kong/1073/99(H9N2)) infected in MDCK cells assessed as log reduction in viral titer at 502 uM after 48 hrs […]; assay type: functional

Molecule `CSc1nc2[nH]nc(N)c(=O)n2n1` has a CL/F [1] of 740 mL/min/kg, a Vdss [2] of 58.5 L/kg and a Tmax [3] of 3 h. For the same molecule, the Cmax [4] was 140 ng/mL, the MRT [5] was 4.14 h and the half-life [6] was 0.97 h. The AUC at 24 h [7] was 690 ng·h/mL.

With `CSc1nc2[n-]nc([N+](=O)[O-])c(=O)n2n1.O.O.[Na+]` [TRIAZAVIRINE] the FC [8] was 0.5, the FC [9] was 0 and the FC [10] was 3.5. For the same molecule, the FC [11] was 1, the CL/F [1] was 617 mL/min/kg and the Activity [12] was 70%. For the same molecule, the FC [13] was <0.75, the Vdss [2] was 83.5 L/kg and the Activity [14] was “Active”. The LD50 [15] was 2200 mg/kg, the Tmax [3] was 0.4 h and the Cmax [4] was 1100 ng/mL. The MRT [5] was 2.3 h, the LD50 [16] was 1400 mg/kg and the FC [17] was 2. The Activity [18] was “Active”, the Activity [19] was “Active” and the FC [20] was 1. The half-life [6] was 1.1 h, the Activity [21] was “Active” and the FC [22] was 0.5. The Activity [23] was 65%, the bioavailability [24] was 12.5% and the Activity [25] was 65%. The Activity [26] was “Active”, the CC50 at 48 h [27] was > 8 mM and the AUC at 24 h [7] was 3100 ng·h/mL. For the same molecule, the FC [28] was 0.25, the FC [29] was 2.25 and the Activity [30] was “Active”. For the same molecule, the Activity [31] was “Active”, the Activity [32] was “Active” and the FC [33] was 1.6. For the same molecule, the FC [34] was <0.75.

In the case of `CC(N)C12CC3CC(CC(C3)C1)C2` (configuration not stated) [RIMANTADINE], the FC [35] is reported as 3, the Vdss [36] is reported as 1.2 L/kg and the Activity [12] is reported as 85%. For the same molecule, the AUC [37] was 1200 ng·h/mL, the FC [38] was 5 and the FC [39] was 1. It also gave an Activity [23] of 20%, an Activity [40] of 80% and an FC [41] of 2. The Activity [42] was 15% and the FC [43] was 0.75.
